We go through 15 compounds from ChEMBL document CHEMBL1139374, “Multivalent scaffolds for affinity maturation of small molecule cell surface binders and their application to prostate tumor targeting” (J Med Chem, 2009).

The source made the active and inactive calls. The calls are words filed in the database; no cut-off is given here.

Assay [1] addresses T1, Glutamate carboxypeptidase 2 (Homo sapiens, UniProt Q04609). Put plainly: Binding affinity to PSMA in human PC3 cells assessed as cell surface binding in Tris-buffered saline buffer. The format is cell-based. Particulars: for Activity: PC-3. In a few lines:
(§1)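 Cells washed twice in ice-cold TBS pH 7.4, then held 20 min at 4°C with 0.02 MBq 99mTc-labeled tracer, with or without test compound, in TBS, PBS or 100% calf serum. Washed three times in TBS, gamma-counted, affinity taken from curve fit; mean ± S.D.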

Assay [2] has as its target T1, Glutamate carboxypeptidase 2. Nature of the assay: Binding affinity to PSMA in human LNCaP cells assessed as cell surface binding in Tris-buffered saline buffer. The format is cell-based. In a few lines: as §1
For assay [3] the target is unchanged. Nature of the assay: Binding affinity to PSMA in human LNCaP cells assessed as cell surface binding in phosphate-buffered saline buffer. It is filed as cell-based. In a few lines:
(§2)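 Live-cell homologous competition; cells grown in RPMI 1640 with 10% FBS at 37°C and 5% CO2. Cells washed twice in ice-cold TBS pH 7.4, then held 20 min at 4°C with 0.02 MBq 99mTc-labeled tracer, with or without test compound, in TBS, PBS or 100% calf serum. Washed three times in TBS, gamma-counted, affinity taken from curve fit; mean ± S.D.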

For assay [4] the target is unchanged. Nature of the assay: Binding affinity to PSMA in human LNCaP cells assessed as cell surface binding in presence of 100% calf serum. It is filed as cell-based. In a few lines: as §2
Assay [5] has the same target. Nature of the assay: Binding affinity to PSMA in human PC3 cells assessed as cell surface binding in phosphate-buffered saline buffer. It is filed as cell-based. In outline:
as §2

Assay [6] has the same target. Nature of the assay: Binding affinity to PSMA in living human LNCaP cells assessed as cell surface binding at 2 uM in presence of 100% calf serum by NIR fluorescence imaging. The format is cell-based. In outline:
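Exponentially growing LNCaP cells at 75% confluence on glass coverslips, exposed to 2 μM compound in 0.2 mL 100% calf serum for 20 min at room temperature. Washed three times in serum, fixed in 2% paraformaldehyde 10 min, permeabilized with PBS-0.1% Tween-20 and mounted. Phase-contrast and NIR images taken on a four-channel NIR fluorescence microscope at identical exposure and normalization.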
Target sequence in this assay (Q04609 whole entry, looked up): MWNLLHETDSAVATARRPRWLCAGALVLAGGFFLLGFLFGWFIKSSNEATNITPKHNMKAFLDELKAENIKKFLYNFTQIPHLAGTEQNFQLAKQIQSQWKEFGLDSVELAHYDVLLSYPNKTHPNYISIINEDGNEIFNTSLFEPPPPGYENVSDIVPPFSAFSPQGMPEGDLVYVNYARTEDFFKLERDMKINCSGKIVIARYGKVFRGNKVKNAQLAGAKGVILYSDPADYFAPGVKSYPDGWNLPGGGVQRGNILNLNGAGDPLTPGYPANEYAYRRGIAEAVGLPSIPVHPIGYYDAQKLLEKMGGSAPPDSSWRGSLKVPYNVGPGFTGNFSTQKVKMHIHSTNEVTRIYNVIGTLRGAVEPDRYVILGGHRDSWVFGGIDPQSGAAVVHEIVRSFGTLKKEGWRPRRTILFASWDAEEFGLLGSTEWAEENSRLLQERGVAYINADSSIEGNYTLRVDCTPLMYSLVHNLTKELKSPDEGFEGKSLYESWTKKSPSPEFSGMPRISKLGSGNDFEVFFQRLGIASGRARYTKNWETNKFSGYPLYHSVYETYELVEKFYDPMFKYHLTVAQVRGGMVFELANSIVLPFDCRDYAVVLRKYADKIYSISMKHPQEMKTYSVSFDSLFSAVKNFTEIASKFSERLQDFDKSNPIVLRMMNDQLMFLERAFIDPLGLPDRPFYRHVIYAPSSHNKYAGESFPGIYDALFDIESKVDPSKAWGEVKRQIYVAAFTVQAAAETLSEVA

For assay [7] the target is unchanged. Nature of the assay: Binding affinity to PSMA in human PC3 cells assessed as cell surface binding in presence of 100% calf serum. The format is cell-based, PC-3. In a few lines: as §2
Target sequence in this assay (Q04609 whole entry): as the sequence (Q04609 whole entry, looked up) above

Usually Kd stands for a measure of binding affinity in units of concentration.

With `CC1(C)C(/C=C/C2=C(Oc3ccc(S(=O)(=O)[O-])cc3)C(=C/C=C3\N(CCCCS(=O)(=O)O)c4ccccc4C3(C)C)/CCC2)=[N+](CCCCCC(=O)NC23CC4(CCC(=O)O)CC(CCC(=O)O)(CC(CCC(=O)O)(C4)C2)C3)c2ccccc21`, the outcome in assay [1] and in assay [2] was inactive.
For the compound `CC1(C)C(/C=C/C2=C(Oc3ccc(S(=O)(=O)O)cc3)C(=C/C=C3/N(CCCCS(=O)(=O)O)c4ccc(S(=O)(=O)O)cc4C3(C)C)/CCC2)=[N+](CCCCCC(=O)NCCCCCC(=O)NC23CC4(CCC(=O)O)CC(CCC(=O)O)(CC(CCC(=O)O)(C4)C2)C3)c2ccc(S(=O)(=O)[O-])cc21`, the result in assay [1] and in assay [2] was inactive.
Take `N[C@@H](CCP(=O)(O)CC(CCC(=O)O)C(=O)O)C(=O)O` (stereo partly specified): the outcome in assay [3] and in assay [4] was inactive. Also, in assay [2], the Kd worked out at 10.5 nM.
On to `NC12CC3(CCC(=O)O)CC(CCC(=O)O)(C1)CC(CCC(=O)O)(C2)C3`, for which the result in assay [3], in assay [1], in assay [5] (PC-3) and in assay [2] was inactive.
`CC1(C)C(/C=C/C2=C(Oc3ccc(S(=O)(=O)O)cc3)C(=C/C=C3/N(CCCCS(=O)(=O)O)c4ccc(S(=O)(=O)[O-])cc4C3(C)C)/CCC2)=[N+](CCCCCC(=O)NCCCCCC(=O)NC23CC4(CCC=O)CC(CCC(=O)N[C@@H](CCP(=O)(O)CC(CCC(=O)O)C(=O)O)C(=O)O)(CC(CCC(=O)N[C@@H](CCP(=O)(O)CC(CCC(=O)O)C(=O)O)C(=O)O)(C4)C2)C3)c2ccc(S(=O)(=O)O)cc21` (stereo partly specified): the Kd in assay [3] came to 1.9 nM; in assay [4], 1.7 nM; in assay [2], 1.3 nM.
With `CC1(C)C(/C=C/C2=C(Oc3ccc(S(=O)(=O)O)cc3)C(=C/C=C3/N(CCCCS(=O)(=O)O)c4ccc(S(=O)(=O)[O-])cc4C3(C)C)/CCC2)=[N+](CCCCCC(=O)NCCCCCC(=O)NC23CC4(CCC=O)CC(CCC=O)(CC(CCC(=O)N[C@@H](CCP(=O)(O)CC(CCC(=O)O)C(=O)O)C(=O)O)(C4)C2)C3)c2ccc(S(=O)(=O)O)cc21` (stereo partly specified), the Kd in assay [2] turned out to be 5.4 nM.
For the compound `CC(C)(C)OC(=O)NCCCCCC(=O)NC12CC3(CCC(=O)N[C@@H](CCP(=O)(O)CC(CCC(=O)O)C(=O)O)C(=O)O)CC(CCC(=O)N[C@@H](CCP(=O)(O)CC(CCC(=O)O)C(=O)O)C(=O)O)(CC(CCC(=O)N[C@@H](CCP(=O)(O)CC(CCC(=O)O)C(=O)O)C(=O)O)(C3)C1)C2` (stereo partly specified), the dissociation constant (Kd) in assay [3] was 0.5 nM; in assay [4] it was 0.7 nM; in assay [2] it was 0.4 nM.
Consider `CC1(C)C(/C=C/C2=C(Oc3ccc(S(=O)(=O)[O-])cc3)C(=C/C=C3/N(CCCCS(=O)(=O)O)c4ccccc4C3(C)C)/CCC2)=[N+](CCCCCC(=O)O)c2ccccc21`, for which the outcome in assay [1] and in assay [2] was inactive. Moreover, the Activity in assay [6] is 100%.
On to `CC1(C)C(/C=C/C2=C(Oc3ccc(S(=O)(=O)O)cc3)C(=C/C=C3/N(CCCCS(=O)(=O)O)c4ccc(S(=O)(=O)O)cc4C3(C)C)/CCC2)=[N+](CCCCCC(=O)N[C@@H](CCP(=O)(O)CC(CCC(=O)O)C(=O)O)C(=O)O)c2ccc(S(=O)(=O)[O-])cc21` (stereo partly specified), for which the outcome in assay [3] and in assay [4] was inactive.
`CC1(C)C(C=CC2=C(Oc3ccc(S(=O)(=O)O)cc3)/C(=C/C=C3/N(CCCCCC(=O)N[C@@H](CCP(=O)(O)CC(CCC(=O)O)C(=O)O)C(=O)O)c4ccc(S(=O)(=O)[O-])cc4C3(C)C)CCC2)=[N+](CCCCS(=O)(=O)O)c2ccc(S(=O)(=O)O)cc21` (stereo partly specified): the dissociation constant Kd in assay [2] was determined as 3.6 nM.
`CC1(C)C(/C=C/C2=C(Oc3ccc(S(=O)(=O)O)cc3)C(=C/C=C3/N(CCCCS(=O)(=O)O)c4ccc(S(=O)(=O)O)cc4C3(C)C)/CCC2)=[N+](CCCCCC(=O)NCCCCCC(=O)NC23CC4(CCC=O)CC(CCC=O)(CC(CCC(=O)N[C@@H](CCP(=O)(O)CC(CCC(=O)O)C(=O)O)C(=O)O)(C4)C2)C3)c2ccc(S(=O)(=O)[O-])cc21` (stereo partly specified): the outcome in assay [3] and in assay [4] was inactive.
Take `CC1(C)C(/C=C/C2=C(Oc3ccc(S(=O)(=O)[O-])cc3)C(=C/C=C3/Nc4ccccc4C3(C)C)/CCC2)=[N+](CCCCCC(=O)NC23CC4(CCC(=O)N[C@@H](CCP(=O)(O)CC(CCC(=O)O)C(=O)O)C(=O)O)CC(CCC(=O)N[C@@H](CCP(=O)(O)CC(CCC(=O)O)C(=O)O)C(=O)O)(CC(CCC(=O)N[C@@H](CCP(=O)(O)CC(CCC(=O)O)C(=O)O)C(=O)O)(C4)C2)C3)c2ccccc21` (stereo partly specified): the dissociation constant (Kd) in assay [3] was found to be 0.3 nM; in assay [4], 0.3 nM; in assay [2], 0.2 nM. Besides, in assay [6], the Activity was determined as 100%.
Consider `CC1(C)C(/C=C/C2=C(Oc3ccc(S(=O)(=O)O)cc3)C(=C/C=C3/N(CCCCS(=O)(=O)O)c4ccc(S(=O)(=O)O)cc4C3(C)C)/CCC2)=[N+](CCCCCC(=O)NCCCCCC(=O)NC23CC4(CCC(=O)N[C@@H](CCP(=O)(O)CC(CCC(=O)O)C(=O)O)C(=O)O)CC(CCC(=O)N[C@@H](CCP(=O)(O)CC(CCC(=O)O)C(=O)O)C(=O)O)(CC(CCC(=O)N[C@@H](CCP(=O)(O)CC(CCC(=O)O)C(=O)O)C(=O)O)(C4)C2)C3)c2ccc(S(=O)(=O)[O-])cc21` (stereo partly specified), for which the Kd in assay [3] and in assay [2] was 0.5 nM each time. Besides, in assay [4], the Activity worked out at 0.4 nM.
For `CC(C)(C)OC(=O)NC12CC3(CCC(=O)N[C@@H](CCP(=O)(O)CC(CCC(=O)O)C(=O)O)C(=O)O)CC(CCC(=O)N[C@@H](CCP(=O)(O)CC(CCC(=O)O)C(=O)O)C(=O)O)(CC(CCC(=O)N[C@@H](CCP(=O)(O)CC(CCC(=O)O)C(=O)O)C(=O)O)(C3)C1)C2` (stereo partly specified), the Kd in assay [3] was determined as 0.8 nM; in assay [1] it was 0.2 nM; in assay [7] it was 0.6 nM; in assay [5], 0.3 nM; in assay [2], 0.6 nM. In addition, the Activity in assay [4] is 0.9 nM.
As to `CC1(C)C(/C=C/C2=C(Oc3ccc(S(=O)(=O)O)cc3)C(=C/C=C3/N(CCCCS(=O)(=O)O)c4ccc(S(=O)(=O)O)cc4C3(C)C)/CCC2)=[N+](CCCCCC(=O)O)c2ccc(S(=O)(=O)[O-])cc21`, the outcome in assay [1] and in assay [2] was inactive.
